Assay results: ChEMBL document CHEMBL1139900, “Synthesis and SAR studies of a novel class of S1P1 receptor antagonists” (Bioorg Med Chem, 2007)
pIC50: −log10 of the molar value.

Tests used:
Type in all cases: functional, cell-based
[1] = target: T1, Sphingosine 1-phosphate receptor 1 (Homo sapiens, UniProt P21453); test: Antagonist activity at human S1P1 receptor expressed in CHO cell membrane by cAMP assay
Procedure, shortened: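 CHO cells stably expressing human S1P1, kept in selection medium with 125 nM methotrexate, seeded at 4 × 10⁵ cells/well and grown overnight. Serum was removed, cells preincubated 5 min with 1 mM IBMX, then stimulated 15 min with 30 µM forskolin ± 100 nM S1P plus test compound at various concentrations, with IBMX kept present. Cells were lysed in 1% Triton X-100; cAMP read by competitive kit assay (n = 3).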

[2] = target: T1, Sphingosine 1-phosphate receptor 1; test: Antagonist activity at human S1P1 receptor expressed in CHO cell membrane by FLIPR assay
Procedure, shortened: (§1)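 Stably transfected CHO cells in HAM medium with 10% dialyzed FBS, seeded at 5 × 10⁴ cells/mL and grown 2 days. Buffer: HBSS without phenol red, 20 mM Hepes, 2.5 mM probenecid, pH 7.4. Loaded 45–60 min with 4 µM Fluo3-AM plus 0.04% pluronic acid, then washed. Serially diluted compound added for 10 min before S1P injection; calcium fluorescence read on FLIPR.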

[3] = target: Sphingosine 1-phosphate receptor 3 (Homo sapiens, UniProt Q99500); test: Antagonist activity at human S1P3 receptor expressed in CHO cell membrane by FLIPR assay; procedure, shortened: as §1
Sphingosine 1-phosphate receptor 3, sequence (Q99500 whole entry): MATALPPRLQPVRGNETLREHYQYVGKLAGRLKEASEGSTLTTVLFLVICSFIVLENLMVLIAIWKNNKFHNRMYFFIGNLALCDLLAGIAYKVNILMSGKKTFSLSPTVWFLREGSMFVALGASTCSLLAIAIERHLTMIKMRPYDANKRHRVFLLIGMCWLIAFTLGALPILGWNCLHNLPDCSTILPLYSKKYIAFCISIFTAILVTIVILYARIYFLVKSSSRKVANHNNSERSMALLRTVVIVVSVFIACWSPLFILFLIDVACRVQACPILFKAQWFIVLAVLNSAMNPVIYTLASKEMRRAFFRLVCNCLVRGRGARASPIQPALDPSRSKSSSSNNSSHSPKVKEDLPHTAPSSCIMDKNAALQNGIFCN

[4] = target: Sphingosine 1-phosphate receptor 2 (Homo sapiens, UniProt O95136); test: Antagonist activity at human S1P2 receptor expressed in CHO cell membrane by FLIPR assay; procedure, shortened: as §1
Sphingosine 1-phosphate receptor 2, sequence (O95136 whole entry): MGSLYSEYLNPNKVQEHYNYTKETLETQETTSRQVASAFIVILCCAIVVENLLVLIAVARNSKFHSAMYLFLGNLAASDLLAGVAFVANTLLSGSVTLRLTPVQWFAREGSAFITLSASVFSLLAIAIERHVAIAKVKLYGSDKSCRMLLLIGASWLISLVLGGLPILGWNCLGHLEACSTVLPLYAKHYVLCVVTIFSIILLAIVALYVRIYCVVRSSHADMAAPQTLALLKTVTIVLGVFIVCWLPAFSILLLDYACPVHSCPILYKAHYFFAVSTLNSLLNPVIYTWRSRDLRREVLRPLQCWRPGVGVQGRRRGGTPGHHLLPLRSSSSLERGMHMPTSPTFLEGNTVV

[5] = target: Sphingosine 1-phosphate receptor 4 (Homo sapiens, UniProt O95977); test: Antagonist activity at human S1P4 receptor expressed in CHO cell membrane by FLIPR assay
Sphingosine 1-phosphate receptor 4, sequence (O95977 whole entry, looked up): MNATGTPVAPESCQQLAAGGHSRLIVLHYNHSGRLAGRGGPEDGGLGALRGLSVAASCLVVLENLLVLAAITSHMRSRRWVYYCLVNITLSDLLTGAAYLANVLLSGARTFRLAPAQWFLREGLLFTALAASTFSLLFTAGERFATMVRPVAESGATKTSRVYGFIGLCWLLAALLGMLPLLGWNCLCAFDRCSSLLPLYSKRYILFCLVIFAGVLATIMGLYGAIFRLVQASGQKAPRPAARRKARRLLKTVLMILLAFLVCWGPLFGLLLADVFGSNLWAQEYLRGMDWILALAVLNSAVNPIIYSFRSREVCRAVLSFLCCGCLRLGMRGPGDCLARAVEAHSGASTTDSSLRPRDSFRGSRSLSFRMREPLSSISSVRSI
Procedure, shortened: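 S1P4-expressing cells in HAM medium with 10% dialyzed FBS, seeded at 1 × 10⁵ cells/mL and grown 2 days. Buffer: HBSS without phenol red, 20 mM Hepes, 2.5 mM probenecid, pH 7.4. Fluo3-AM (4 µM, with 0.04% pluronic acid) loading for 45–60 min, then washed. Serially diluted compound given 10 min before S1P injection; calcium signal measured on FLIPR.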

T1 sequence (P21453 whole entry): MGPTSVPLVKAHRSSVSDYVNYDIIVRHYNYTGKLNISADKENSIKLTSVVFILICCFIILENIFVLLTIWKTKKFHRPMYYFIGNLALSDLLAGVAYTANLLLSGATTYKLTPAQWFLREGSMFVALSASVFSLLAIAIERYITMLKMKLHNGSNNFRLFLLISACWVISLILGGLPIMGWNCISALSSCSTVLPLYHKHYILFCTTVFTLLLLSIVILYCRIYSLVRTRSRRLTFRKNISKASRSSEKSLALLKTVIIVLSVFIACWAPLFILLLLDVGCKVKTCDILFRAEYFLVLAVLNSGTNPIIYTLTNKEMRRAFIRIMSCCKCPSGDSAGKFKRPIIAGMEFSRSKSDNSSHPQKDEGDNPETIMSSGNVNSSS

| pIC50 [1] | SMILES | further results |
| --- | --- | --- |
| 5.34 | CCCCCCCCCCC#CC(O)c1cccc(-c2ccc(Oc3ccc(OCC)cc3)c(S(=O)(=O)O)c2)c1 (configuration not stated) |  |
| 6.40 | CCCCCCCCCCC#CC(O)c1ccccc1-c1ccc(Sc2ccc(OCC)cc2)c(S(=O)(=O)O)c1 (configuration not stated) |  |
| 6.72 | CCCCCCCCCCC#CC(O)c1ccccc1-c1ccc(Sc2ccc(OCCCC)cc2)c(S(=O)(=O)O)c1 (configuration not stated) | pIC50 [2]: 6.00; pIC50 [3]: 4.89; pIC50 [4]: 4.62; pIC50 [5]: 4.40 |
| 6.40 | CCCCCCCCCCC#CC(O)c1ccccc1-c1ccc(Oc2ccc(OCC)cc2)c(S(=O)(=O)O)c1 (configuration not stated) |  |
| < 4.77 | CCCCCCCCCCC#CC(O)c1ccccc1-c1ccc(Oc2cccc(OCC)c2)c(S(=O)(=O)O)c1 (configuration not stated) |  |
| < 5.62 | CCCCCCCCCCC#CC(O)c1ccccc1-c1ccc(Sc2ccc(OCCCCCCCC)cc2)c(S(=O)(=O)O)c1 (configuration not stated) |  |
| 7.01 | CCCCOc1ccc(Sc2ccc(-c3ccccc3C(O)C#CCOCCCCCCCCCO)cc2S(=O)(=O)O)cc1 (configuration not stated) |  |
| 5.26 | CCCCCCCCCCC#CC(O)c1ccc(-c2ccc(Oc3ccc(OCC)cc3)c(S(=O)(=O)O)c2)s1 (configuration not stated) |  |
| 6.15 | CCCCCCCCCCC#CC(O)c1ccccc1-c1ccc(Sc2ccc(OC)cc2)c(S(=O)(=O)O)c1 (configuration not stated) |  |
| 6.72 | CCCCCCCCCCC#CC(O)c1ccccc1-c1ccc(Sc2ccc(OCCC)cc2)c(S(=O)(=O)O)c1 (configuration not stated) |  |
| 4.77 | CCCCCCCCCCCCCCCCCC1=NN(c2ccc(Oc3ccc(OCC)cc3)c(S(=O)(=O)O)c2)C(=O)C1 |  |
| 6.28 | CCCCCCCCCCC#CC(O)c1ccccc1-c1ccc(Sc2ccc(OCCCCCC)cc2)c(S(=O)(=O)O)c1 (configuration not stated) |  |
| < 4.70 | CCCCOc1ccc(Sc2ccc(-c3ccccc3C(O)C#CCOCCCO)cc2S(=O)(=O)O)cc1 (configuration not stated) |  |
| 6.89 | CCCCOc1ccc(Sc2ccc(-c3ccccc3C(O)C#CCOCCCCCCCCCCCO)cc2S(=O)(=O)O)cc1 (configuration not stated) |  |
| 6.00 | CCCCCCCCCCC#CC(C)(O)c1ccccc1-c1ccc(Sc2ccc(OCCCC)cc2)c(S(=O)(=O)O)c1 (configuration not stated) |  |
| 6.47 | CCCCOc1ccc(Sc2ccc(-c3ccccc3C(O)C#CCOCCCCCO)cc2S(=O)(=O)O)cc1 (configuration not stated) |  |
| 7.51 | CCCCOc1ccc(Sc2ccc(-c3ccccc3C(O)C#CCOCCCCCCCO)cc2S(=O)(=O)O)cc1 (configuration not stated) | pIC50 [2]: 6.30; pIC50 [3]: 5.30; pIC50 [4]: 4.96; pIC50 [5]: 5.22 |
| 5.05 | CCCCCCCCCCC#CC(O)c1ccccc1-c1ccc(Oc2ccccc2OCC)c(S(=O)(=O)O)c1 (configuration not stated) |  |
| 5.89 | CCCCCCCCCCC#CC(O)c1sccc1-c1ccc(Oc2ccc(OCC)cc2)c(S(=O)(=O)O)c1 (configuration not stated) |  |
